≈ marks a conversion by molar mass, not a printed value.
How the values were obtained:
Format in all cases: functional
Pseudomonas aeruginosa = assay: Antimicrobial activity against Pseudomonas aeruginosa PA0905
How it was run: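 The clinical urine isolate was collected in 2005 in Sorocaba, Brazil. Aminoglycoside MICs were determined by CLSI agar dilution, with E. coli ATCC 25922 as the control strain. β-Lactam, ciprofloxacin and colistin MICs were determined by Etest.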

Escherichia coli [1] = assay: Antimicrobial activity against Escherichia coli XL1-Blue pPA95S29
How it was run: (§1)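 Aminoglycoside MICs were determined by CLSI agar dilution, with E. coli ATCC 25922 as the control strain. The host was E. coli XL1-Blue carrying pBluescript II SK(+), either as vector alone or as a ligated Sau3AI partial digest of the cloned resistance plasmid. Transformants were selected on LB agar with 50 μg/ml ampicillin plus 10 μg/ml amikacin.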

Escherichia coli [2] = assay: Antimicrobial activity against Escherichia coli XL1-Blue [pBluescript 2 SK(+); how it was run: as §1

Structure (SMILES) | MIC (Pseudomonas aeruginosa) | MIC (Escherichia coli [1]) | MIC (Escherichia coli [2])
NC[C@H]1O[C@H](O[C@H]2[C@H](O)[C@@H](O[C@H]3O[C@H](CO)[C@@H](O)[C@H](N)[C@H]3O)[C@H](N)C[C@@H]2N)[C@H](N)C[C@@H]1O [TOBRAMYCIN] | 256 µg/mL (≈ 548 µM) | 64 µg/mL (≈ 137 µM) | 0.06 µg/mL (≈ 0.128 µM)
NCC[C@H](O)C(=O)N[C@@H]1C[C@H](N)[C@@H](O[C@H]2O[C@H](CN)CC[C@H]2N)[C@H](O)[C@H]1O[C@H]1O[C@H](CO)[C@@H](O)[C@H](N)[C@H]1O [ARBEKACIN] | > 256 µg/mL | > 256 µg/mL | 0.25 µg/mL (≈ 0.452 µM)
CO/N=C(\C(=O)N[C@@H]1C(=O)N2C(C(=O)[O-])=C(C[N+]3(C)CCCC3)CS[C@H]12)c1csc(N)n1 [CEFEPIME] | > 256 µg/mL |  | 
C[C@@H](O)[C@H]1C(=O)N2C(C(=O)O)=C(S[C@@H]3CN[C@H](C(=O)N(C)C)C3)[C@H](C)[C@H]12 [MEROPENEM] | > 32 µg/mL |  | 
NCC[C@H](O)C(=O)N[C@@H]1C[C@H](N)[C@@H](O[C@H]2O[C@H](CN)[C@@H](O)[C@H](O)[C@H]2O)[C@H](O)[C@H]1O[C@H]1O[C@H](CO)[C@@H](O)[C@H](N)[C@H]1O [AMIKACIN] | > 256 µg/mL | > 256 µg/mL | 0.5 µg/mL (≈ 0.854 µM)
C[C@H]1[C@H](NC(=O)/C(=N\OC(C)(C)C(=O)O)c2csc(N)n2)C(=O)N1S(=O)(=O)O [AZTREONAM] | 8 µg/mL (≈ 18.4 µM) |  | 
CN[C@@H]1[C@@H](O[C@H]2O[C@H](CO)[C@@H](N)[C@H](O)[C@H]2O)OC2C[C@@H](N)[C@@H](O[C@H]3[C@H](O)[C@@H](O)[C@H](N)C[C@@H]3N)OC2[C@@H]1O (some centres undefined) [APRAMYCIN] | 32 µg/mL (≈ 59.3 µM) | 2 µg/mL (≈ 3.71 µM) | 2 µg/mL (≈ 3.71 µM)
CC(C)(O/N=C(\C(=O)N[C@@H]1C(=O)N2C(C(=O)[O-])=C(C[n+]3ccccc3)CS[C@H]12)c1csc(N)n1)C(=O)O [CEFTAZIDIME] | > 256 µg/mL |  | 
C[C@@H](O)[C@H]1C(=O)N2C(C(=O)O)=C(SCCNC=N)C[C@H]12 [IMIPENEM ANHYDROUS] | > 32 µg/mL |  | 
CN[C@@H]1[C@H](O[C@H]2[C@H](O[C@H]3[C@H](O)[C@@H](O)[C@H](N=C(N)N)[C@@H](O)[C@@H]3N=C(N)N)O[C@@H](C)[C@]2(O)C=O)O[C@@H](CO)[C@H](O)[C@H]1O [STREPTOMYCIN] | 128 µg/mL (≈ 220 µM) | 1 µg/mL (≈ 1.72 µM) | 0.5 µg/mL (≈ 0.86 µM)
NC[C@@H]1O[C@H](O[C@H]2[C@@H](O)[C@H](O[C@@H]3[C@@H](O)[C@H](N)C[C@H](N)[C@H]3O[C@H]3O[C@H](CN)[C@@H](O)[C@H](O)[C@H]3N)O[C@@H]2CO)[C@H](N)[C@@H](O)[C@@H]1O [FRAMYCETIN] | 64 µg/mL (≈ 104 µM) | 0.12 µg/mL (≈ 0.195 µM) | 0.12 µg/mL (≈ 0.195 µM)
O=C(O)c1cn(C2CC2)c2cc(N3CCNCC3)c(F)cc2c1=O [CIPROFLOXACIN] | > 32 µg/mL |  | 

— ChEMBL document CHEMBL1142071, “Coproduction of novel 16S rRNA methylase RmtD and metallo-beta-lactamase SPM-1 in a panresistant Pseudomonas aeruginosa isolate from Brazil” (2007)
